In article PMC9647759 (Pharmaceutical Chemistry Journal, 2022) one finds toxicity in vitro and toxicity in vivo data, which are given here for two compounds.

One data set relates to Vero cells. The experiment in a line: In vitro cytotoxicity assay on Vero cells. Conditions: 100 μM, 24 h, 3000 Vero cells/well. The class given is cell-based, monkeys. The essentials: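 Vero cells, about 3000 per well at 90% confluency, were exposed to the test compound at 100 μM for 24 h at 37°C in a CO2 incubator. The percentage of metabolically active cells was compared with untreated control to give cytotoxicity. Three independent runs were done.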

The next data set has as its system female Wistar rats. Briefly: Acute oral toxicity. The class given is in vivo. To be noted: 100 mg/kg, observed 48 h for mortality. Put shortly: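 Female Wistar rats were fasted overnight, then given the test compound orally as a single 100 mg/kg dose. Animals were watched for signs of morbidity […].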

In the case of `Cc1nc2ccccc2n1CC(=O)NNc1ccccc1` [MBPHYD, 2-(2-methyl-1H-benzimidazol-1-yl)-N′-phenylacetohydrazide], in the data set on Vero cells, the toxicity in vitro result was “non-toxic”. The toxicity in vivo result in the data set on female Wistar rats is “non-toxic”.
Consider `Cc1nc2ccccc2n1CC(=O)NN` [MBNHYD, 2-(2-methyl-1H-benzimidazol-1-yl) acetohydrazide], for which the toxicity in vitro entry in the data set on Vero cells was “non-toxic”. Also, in the data set on female Wistar rats, the toxicity in vivo entry is reported as “non-toxic”.
